Here are results for 1 compound from ChEMBL document CHEMBL1147105, “In vitro and in vivo activities of PD 0305970 and PD 0326448, new bacterial gyrase/topoisomerase inhibitors with potent antibacterial activities versus multidrug-resistant gram-positive and fastidious organism groups” (2007).

Test [1] deals with Staphylococcus aureus. Nature of the test: Antibacterial efficacy against methicillin-susceptible Staphylococcus aureus UC76 infected orally dosed CD1 mouse model. It counts as functional. The note with it: UC76, po. In short, it runs like this:
(§1)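 Sepsis model in female CD1 mice (6–8 weeks, 18–22 g). Lethal i.p. challenge (0.5 ml) at ≥100 median lethal doses. Streptococci were given in Todd-Hewitt broth; other organisms were given with 20% hog gastric mucin. A single oral gavage dose (0.5 ml, in 0.5% methylcellulose) was given at the time of challenge. The PD50 (mg/kg) was calculated by probit analysis.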

In test [2] the test system is Streptococcus pneumoniae. Nature of the test: Bactericidal activity against Streptococcus pneumoniae SV1 at 2 ug/ml by time-kill study. It counts as functional, organism-based. In short, it runs like this:
(§2)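 Time-kill in 10 ml of cation-adjusted Mueller-Hinton broth with 3% lysed horse blood, without agitation. Multiples of MIC tested. Samples taken at 0, 2, 4, 6 and 24 h and plated on tryptic soy agar with 5% sheep blood after ≥250-fold dilution, detection limit 10 CFU/ml. Counts read after 24 h at 35°C. Bactericidal defined as a ≥3 log10 drop from the starting inoculum within 24 h.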

The subject of test [3] is Streptococcus pneumoniae. Nature of the test: Bactericidal activity against Streptococcus pneumoniae SV1 at 0.008 ug/ml by time-kill study. Type of test: functional, organism-based. A digest of the protocol: as §2
A further test concerns Enterococcus faecalis. Nature of the test: Antibacterial efficacy against Enterococcus faecalis MGH2 infected orally dosed CD1 mouse model. It counts as functional. In short, it runs like this: as §1
Test [4] deals with Staphylococcus aureus. Nature of the test: Antibacterial efficacy against ciprofloxacin and methicillin-resistant Staphylococcus aureus SA2017 infected orally dosed CD1 mouse model. Type of test: functional. A digest of the protocol:
as §1

Test [5] has as its system Staphylococcus aureus. Nature of the test: Antibacterial efficacy against methicillin-resistant Staphylococcus aureus SA1417 infected orally dosed CD1 mouse model. Type of test: functional. A digest of the protocol:
as §1

Test [6] relates to Streptococcus pyogenes. Nature of the test: Antibacterial efficacy against Streptococcus pyogenes C203 infected orally dosed CD1 mouse model. Type of test: functional. The note with it: C203, po. A digest of the protocol: as §1
The subject of test [7] is Streptococcus pyogenes. Nature of the test: Bactericidal activity against Streptococcus pyogenes C203 at 2 ug/ml by time-kill study. It counts as functional, organism-based. In short, it runs like this:
as §2

For test [8], the system named is Streptococcus pneumoniae. Nature of the test: Antibacterial efficacy against Streptococcus pneumoniae SVI infected orally dosed CD1 mouse model. The conditions noted are these: po. It counts as functional. In short, it runs like this: as §1
Test [9] concerns Streptococcus pyogenes. Nature of the test: Bactericidal activity against Streptococcus pyogenes C203 at 0.008 ug/ml by time-kill study. Type of test: functional, organism-based. In short, it runs like this:
as §2

≈ marks a conversion by molar mass, not a printed value. Calls of active or inactive are those of the source.

Take `O=C(O)c1cn(C2CC2)c2cc(N3CCNCC3)c(F)cc2c1=O` [CIPROFLOXACIN]: the MIC is 0.06 µg/mL (≈ 0.181 µM) against Staphylococcus aureus [1]; 0.5 µg/mL (≈ 1.51 µM) with Enterococcus faecalis; > 64 µg/mL against Staphylococcus aureus [4]; 0.5 µg/mL (≈ 1.51 µM) against Staphylococcus aureus [5]; 0.5 µg/mL (≈ 1.51 µM) against Streptococcus pyogenes [6]; 2 µg/mL (≈ 6.04 µM) in the test with Streptococcus pneumoniae [8]. The ED50 is 9.1 mg/kg in the test with Staphylococcus aureus [1] (read-out: PD50); > 100 mg/kg in the test with Staphylococcus aureus [4] (read-out: PD50); 18 mg/kg with Staphylococcus aureus [5] (read-out: PD50); > 100 mg/kg with Streptococcus pyogenes [6] (read-out: PD50); > 100 mg/kg in the test on Streptococcus pneumoniae [8] (read-out: PD50). Further, the result in the test on Streptococcus pneumoniae [2], in the test with Streptococcus pneumoniae [3], in the test on Streptococcus pyogenes [7] and in the test with Streptococcus pyogenes [9] was Active.
